Shown are actives, neighbours in structure and some others; about 2.6% of the full set was active somewhere.
TAAR1 antag = human TAAR1 antagonism. Q96RJ0. hit rate 1.5% among 360,000. inhibition, % at 3 µM. CHO RD-HGA16 TAAR1, Fluo-8 calcium fluorescence, antagonist. AID 624466;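 active = inhibition above a per-plate cutoff, the mean inhibition of test compounds on that plate plus 3 SD, cut at about 49% in these data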;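 note: 0% = DMSO plus EC80 beta-PEA response and 100% = DMSO alone without agonist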
Target sequence (Q96RJ0 whole entry, looked up): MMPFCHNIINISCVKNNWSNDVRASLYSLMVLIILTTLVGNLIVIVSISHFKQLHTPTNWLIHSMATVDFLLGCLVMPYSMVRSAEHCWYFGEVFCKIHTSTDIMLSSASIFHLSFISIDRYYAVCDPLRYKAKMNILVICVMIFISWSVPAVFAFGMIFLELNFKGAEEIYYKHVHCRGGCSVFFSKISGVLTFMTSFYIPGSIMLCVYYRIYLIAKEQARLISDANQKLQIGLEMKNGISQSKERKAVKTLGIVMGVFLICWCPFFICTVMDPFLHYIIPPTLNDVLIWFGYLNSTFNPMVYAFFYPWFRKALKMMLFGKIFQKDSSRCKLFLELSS
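Assay system: RD-HGA16 CHO cells with stable hTAAR1 and Gα16 / Reagent: EC80 β-phenethylamine stimulus / Doses: 3 µM, single point / Timing: dye loading 75 min at 37 °C, then 30 min room temperature / Measured by: Fluo-8 intracellular calcium dye fluorescence, real-time kinetic reads / Controls: vehicle wells and EC80 agonist wells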
Rce1 inhib = blocks yeast Ras-converting enzyme | yeast membranes, quenched prenylated peptide cleavage fluorescence | Q03530 | AID 2563 | calls only | hit rate 0.27% among 290,000;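 active = fall in fluorescence gain of 50% or more versus controls, with final raw signal at or below 3038400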;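 note: plate controls were neutral control wells for no effect and wells lacking membranes for full effect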
Target sequence (Q03530 whole entry, looked up): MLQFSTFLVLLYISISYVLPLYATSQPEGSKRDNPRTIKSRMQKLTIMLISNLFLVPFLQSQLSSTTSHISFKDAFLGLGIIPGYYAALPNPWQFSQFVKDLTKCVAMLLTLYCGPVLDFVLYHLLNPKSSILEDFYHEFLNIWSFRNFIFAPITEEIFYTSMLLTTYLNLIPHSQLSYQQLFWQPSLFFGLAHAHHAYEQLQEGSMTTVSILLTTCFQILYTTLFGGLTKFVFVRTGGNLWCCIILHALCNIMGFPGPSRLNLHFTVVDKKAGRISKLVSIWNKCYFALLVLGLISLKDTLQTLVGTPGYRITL
TAAR1 agonist = human TAAR1 agonism; activation, % at 3 µM; AID 624467; CHO RD-HGA16 TAAR1, Fluo-8 calcium fluorescence; vehicle wells 0%, saturating PEA agonist 100%; hit rate 0.99% among 360,000;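 active = activation above the mean activation of all test compounds in the run plus 3 SD, cut at about 38% in these data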
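Benchmarks: low control DMSO, high control PEA (EC100); System: CHO RD-HGA16 cells carrying human TAAR1 plus Gα16; Detection: Fluo-8 fluorescence, 5 s baseline then 140 s kinetic read; Schedule: 17-24 h plating, Fluo-8 75 min 37 °C, 30 min RT; Read-out basis: % activation from peak over basal fluorescence ratio, DMSO-to-PEA scaled.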
VLA-4 inh = inhibition in a human VLA-4 binding assay; inhibition, % (about 7 µM as worked out from the volumes in the protocol); VLA-4 expressing cells, ligand binding flow cytometry; AID 2557; hit rate 0.2% among 330,000; in the data active = inhibition above about 50%
Platelet DG rel = platelet dense granule release activity; hit rate 0.22% among 300,000; AID 1663; human platelet-rich plasma, SFLLRN dense granule ATP release, luminescence; inhibition, %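 (compounds screened at 7.5 µM in platelet-rich plasma)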;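 active = mean replicate score, as percent of positive control, at or above 50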
TAAR1 ag conf = human TAAR1 agonism, confirmed. shares compounds with TAAR1 agonist. CHO RD-HGA16 TAAR1, Fluo-8 calcium fluorescence; scaled: DMSO 0%, maximal phenethylamine 100%. activation, % at 3 µM. hit rate 82% among 2,400. AID 651783;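 active = activation above a cutoff set at the run's mean compound activation plus 3 SD, cut at about 39% in these data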
Ga16 nonsel ag = nonselective agonist in parental cells, TAAR1 agonist counter-screen; shares compounds with TAAR1 agonist; CHO-Ga16 parental, Fluo-8 calcium fluorescence; normalized to maximal ATP response, DMSO zero; activation, % at 3 µM; hit rate 50% among 2,400; AID 651787;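 active = activation above the run cutoff, the mean activation over all tested wells plus 3 SD, cut at about 12% in these data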;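 note: 0% = DMSO wells and 100% = maximal ATP response on the peak over basal ratio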
TAAR1 desens = TAAR1 response desensitization, agonist counter-screen. shares compounds with TAAR1 agonist. CHO RD-HGA16 hTAAR1, Fluo-8 calcium, beta-PEA response inhibition. inhibition, % at 3 µM. hit rate 46% among 2,400. AID 651951;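 active = inhibition above the run cutoff, the mean inhibition of all test compounds plus 3 SD, cut at about 49% in these data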;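 note: beta-PEA stimulus applied at its EC80; loss of beta-PEA calcium signal after compound pretreatment read as receptor desensitization; 0% = DMSO with beta-PEA at EC80 and 100% = DMSO alone without agonist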
Ga16 antag count = nonselective Ga16 antagonist in TAAR1 agonist counter-screen | shares compounds with TAAR1 agonist | CHO-Ga16 ATP-induced calcium, Fluo-8 fluorescence | inhibition, % at 3 µM | hit rate 39% among 2,400 | AID 651952;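 active = inhibition above the plate's mean compound inhibition plus 3 SD, computed per plate, cut at about 22% in these data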;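 note: 0% = EC80 ATP with DMSO and 100% = DMSO wells without ATP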
Starred values were filed as active, the others as inactive; i = inactive; x = not tested or not shown; + = active, no number.

SMILES	TAAR1 antag	Rce1 inhib	TAAR1 agonist	VLA-4 inh	Platelet DG rel	TAAR1 ag conf	Ga16 nonsel ag	TAAR1 desens	Ga16 antag count
O=C1C=C(c2ccc(-c3ccccc3)cc2)C[C@@H](c2ccc(F)cc2)C1	4	x	0	30	x	x	x	x	x
O=C(O)c1ccc(N/N=C/c2ccc(-c3ccccc3Cl)o2)cc1	37	+	97*	-8	6	56*	39*	30	20
COc1nc(NC(C)(C)C)nc(Oc2ccc(=O)n(C)n2)n1	-1	i	1	-11	16	x	x	x	x
Cc1cc2oc(=O)cc(CN3CCCCC3C)c2cc1C (stereo not drawn)	-2	i	-2	-19	-1	x	x	x	x
COCCn1nnnc1CN(CCc1ccccc1)Cc1cc2cc(OC)ccc2[nH]c1=O	39	i	83*	2	0	79*	9	48	13
Cc1ccc(CNC(=O)COC(=O)CN2C(=O)C3CC=CCC3C2=O)cc1 (stereo not drawn)	1	x	-4	7	x	x	x	x	x
O=C(Nc1ccccc1)c1nnsc1S(=O)c1ccc(Cl)cc1 (stereo not drawn)	96*	i	68*	14	28	49*	23*	81*	38*
C[n+]1c2cc(N)ccc2cc2ccc(N)cc21	15	x	82*	x	x	103*	123*	24	42*
O=C(CNC(=O)c1ccco1)OCc1ccccc1Cl	-14	x	1	0	x	x	x	x	x
Cc1cc(F)ccc1NC(=O)c1ccc(NS(=O)(=O)c2cccs2)cc1	-15	x	1	x	x	x	x	x	x
COc1ccc(COC(=O)C2=C(C)NC(=O)NC2c2cccc(Br)c2)cc1 (stereo not drawn)	7	i	2	-1	-10	x	x	x	x
Cc1cccc(CS(=O)(=O)Cc2ccc(C(=O)NCCc3ccccc3)o2)c1	25	i	48*	3	-8	31	4	8	16
CC(Sc1nc2c(c(=O)[nH]1)CCCC2)C(=O)Nc1ccc(Br)cn1 (stereo not drawn)	0	x	-2	-4	-17	x	x	x	x
O=C(Nc1cccnc1)c1ccc(Cl)c(Cl)c1	10	x	47*	1	2	41*	42*	15	12
CC(C)C[C@H]1CN=C(Nc2ccccc2)N1CCC1CCCCC1	8	i	44*	12	2	55*	22*	27	19
O=C(Nc1ccccc1C(=O)NCCc1ccccc1)c1ccco1	43	i	60*	2	0	69*	5	60*	24*
O=C(Cn1nnc(N2CCCCC2)n1)NN=Cc1ccccc1O	-12	x	49*	x	x	64*	2	11	1
CCCCc1ccc(N/C(N)=N/c2nc(C)cc(C)n2)cc1	107*	i	161*	-8	-5	131*	90*	107*	96*
CN1C(=S)N(c2cccnc2)C(=O)/C1=C\c1ccc(N(C)C)cc1	33	i	74*	x	2	29	39*	42	50*
COc1ccc(C(CNC(=O)Cc2cccs2)N(C)C)cc1 (stereo not drawn)	4	i	1	6	0	x	x	x	x
CCCc1[nH]nc2c1C1(CCN(C(=O)OCc3ccccc3)CC1)C(C#N)=C(N)O2	22	i	8	4	1	x	x	x	x
O=C(N[C@H](Cc1ccccc1)C(=O)NCc1cccc2ccccc12)[C@H]1O[C@@H](n2ccc(=O)[nH]c2=O)[C@H](O)[C@@H]1O	-3	x	1	x	x	x	x	x	x
CC1=C(C(=O)OCc2ccccc2)C(c2ccc(-c3ccccc3)cc2)NC(=O)N1CCCCCC(=O)O (stereo not drawn)	92*	x	95*	31	x	-1	9	14	29*
CCN=C1NN=C(c2cc(C)n(CCc3ccccc3)c2C)CS1	63*	x	82*	x	x	101*	4	93*	5
Cc1ccc(C(=O)O/N=C(\N)Cc2cccc3ccccc23)cc1	40	i	57*	-28	20	52*	-1	11	-1
SMILES	TAAR1 antag	Rce1 inhib	TAAR1 agonist	VLA-4 inh	Platelet DG rel	TAAR1 ag conf	Ga16 nonsel ag	TAAR1 desens	Ga16 antag count
COc1ccc(C(=O)Nc2ccc(NC(=O)c3cccs3)cc2)cc1Cl	6	i	6	2	-3	x	x	x	x
C/C(=N\NC(=O)c1nnn(-c2nonc2N)c1-c1ccccc1)c1ccco1	-19	i	106*	-1	x	120*	87*	27	1
COc1ccc(CC(N)c2csc(Nc3cc(NCc4ccco4)ncn3)n2)cc1 (stereo not drawn)	11	x	8	x	x	x	x	x	x
CN1C(=O)C(Cc2cnc[nH]2)NC1=S (stereo not drawn)	-20	i	1	11	0	x	x	x	x
CC(C)(C)C(CN1CCCC1)OC(=O)c1ccccc1 (stereo not drawn)	-11	i	0	6	17	x	x	x	x
COc1ccc(CC(=O)NC(=S)Nc2cccc(CO)c2)cc1	0	x	79*	-5	7	83*	55*	29	16
COC(OC)c1ccnc(-c2ccc(OC(=O)c3cccs3)cc2)n1	-7	i	6	3	2	x	x	x	x
O=C(NCCCN1CCC(Cc2ccccc2)CC1)c1ccc2nc(N3CCOCC3)sc2c1	-14	i	6	12	10	x	x	x	x
COc1ccccc1N1C(=O)c2ccc(C(=O)Nc3ccccc3O)cc2C1=O	7	i	8	1	0	x	x	x	x
CCC1CN(C(=O)N2CCC(C(=O)NCc3ccc(C)o3)CC2)c2cc(C)ccc2O1 (stereo not drawn)	37	i	12	4	1	x	x	x	x
COc1ccc(NC(=O)c2ccc(C(=O)c3ccccc3)o2)cc1	57*	x	67*	10	x	6	8	23	15
COc1ccccc1-c1nc(-c2ccccn2)no1	-7	i	5	2	25	x	x	x	x
CN(C)S(=O)(=O)n1cc(/C=C(\NC(=O)c2ccccc2Cl)C(=O)NCCCN2CCOCC2)c2ccccc21	25	i	7	-4	-17	x	x	x	x
O=C(NC(=S)NNC(=O)c1cc2ccccc2cc1O)c1ccco1	2	i	75*	1	-2	44*	37*	24	25*
Cc1onc(-c2ccccc2)c1C(=O)NNC(=S)NC(=O)c1ccc(Cl)cc1Cl	108*	i	132*	18	2	149*	121*	107*	92*
COc1ccccc1C(=O)NC1CCSc2ccccc21 (stereo not drawn)	-35	i	4	24	13	x	x	x	x

Screening results: PubChem, several laboratories
